TRPC6 inhibitor – mouse TRPC6 channel inhibition. Q61143. HEK293-TRPC6, membrane potential dye, ACh-evoked depolarization; hits give low values. B-score at 10 µM. 1.1% of 310,000 active;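 active means B-score under library mean minus 3 SD, initial fluorescence not abnormally high, positive integrated signal ratio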;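 further: B-score derived from integrated fluorescence ratio over the kinetic read; more negative B-score means stronger inhibition of depolarization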
TRPC6 act – activators of mouse TRPC6 channel; Q61143; HEK293-TRPC6 membrane potential dye fluorescence; hits give high values; B-score at 10 µM; 0.13% of 310,000 active; AID 2550;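 active means B-score of the integrated fluorescence ratio above library mean plus 3 SD, and starting fluorescence ratio within library mean plus 5 SD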;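 further: higher score means more depolarization so channel activation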
TRPC4 PAM – TRPC4 (mouse) allosteric potentiation; Q9QUQ5; HEK293 TRPC4beta/mu-opioid, DAMGO EC20, Fluo-4 Ca2+ flux; hits give high values; B-score at 10 µM; 0.42% of 310,000 active;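 active means B-score of calcium response area above 5 SD of library B-scores, with initial fluorescence ratio within 5 SD of library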;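 further: B-score of integrated fluorescence ratio over time as area under calcium response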
Kir21 block – Kir2.1 (mouse) channel inhibition | P35561 | HEK293-Kir2.1, FluxOR thallium flux fluorescence; hits give low values | B-score at 10 µM | 0.85% of 310,000 active | AID 1672;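 active means fluorescence ratio B-score at or below minus 3 SD of library scores, with starting-brightness B-score within 2 SD, cut at about -4.2 in these data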;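 further: channel flux triggered by added potassium and thallium sulfate stimulus; B-score of peak minus minimum fluorescence over baseline after thallium stimulus; more negative B-score means stronger Kir2.1 block with less thallium influx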
Target sequence (P35561 whole entry, looked up): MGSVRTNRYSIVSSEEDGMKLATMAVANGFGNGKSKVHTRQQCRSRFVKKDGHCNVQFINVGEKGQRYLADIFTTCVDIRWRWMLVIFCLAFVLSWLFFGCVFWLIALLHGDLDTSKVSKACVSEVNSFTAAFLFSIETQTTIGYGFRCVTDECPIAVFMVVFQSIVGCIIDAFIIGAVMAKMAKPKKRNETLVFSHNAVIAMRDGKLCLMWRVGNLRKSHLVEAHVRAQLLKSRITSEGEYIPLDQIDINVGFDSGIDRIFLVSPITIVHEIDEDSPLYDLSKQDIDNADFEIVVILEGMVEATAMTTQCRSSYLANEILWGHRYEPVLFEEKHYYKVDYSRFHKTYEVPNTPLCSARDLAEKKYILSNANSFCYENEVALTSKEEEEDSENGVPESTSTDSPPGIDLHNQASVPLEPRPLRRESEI
TRPC4 inh – TRPC4 (mouse) channel inhibition. Q9QUQ5. HEK293 TRPC4beta/mu-opioid, DAMGO-evoked Fluo4 calcium flux; hits give low values. B-score at 10 µM. 0.39% of 300,000 active. AID 2247;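 active means B-score over 3 SD under the library average, no early fluorescence shift, positive overall ratio signal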
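Assay system: Stable TRPC4beta/mu-opioid receptor HEK293 cells | Reagent: DAMGO in two steps, submaximal then maximal | Compound dosing: Single concentration per test compound | Signal: Fluo4 Ca2+ flux fluorescence | Evaluation: Per-well B score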
TRPC4 act – TRPC4 (mouse) channel activation; Q9QUQ5; HEK293 TRPC4beta/mu-opioid, Fluo4 calcium fluorescence; hits give high values; B-score at 10 µM; 0.49% of 310,000 active;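 active means B-score above 5 SD of library B-scores, and initial fluorescence ratio not above library mean plus 5 SD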;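 further: positive B-score marks a calcium rise read as TRPC4 activation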
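Assay system: HEK293 stable line with TRPC4beta plus mu-opioid receptor; schedule: 45 min room-temperature Fluo4 loading, 110 s read; technique: kinetic Fluo4 calcium fluorescence; evaluation: integrated baseline-normalised fluorescence ratio, converted to per-well B score; controls: buffer (low) and maximal DAMGO (high)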
TRPC4 sel inh 2 – second check of whether TRPC6 inhibitors also affect mouse TRPC4; HEK293 TRPC4/MOR, membrane potential dye fluorescence; channel activated by saturating DAMGO dose; 42% of 920 active; shares compounds with TRPC6 inhibitor; AID 2776; inhibition, % at 10 µM;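 active means compounds whose fluorescence signal differed from control wells by over 3 SD, either direction, in both duplicate plates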
TRPC4 spec – selectivity of TRPC6 inhibitors: effect on mouse TRPC4. shares compounds with TRPC6 inhibitor. HEK293 TRPC4/mu-opioid, membrane potential fluorescence. activity change, negative = inhibition, % at 10 µM. 61% of 920 active. AID 2777;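 active means rise or fall in signal beyond 3 SD of buffer-only wells in both replicate plates, either sign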;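 further: integrated kinetic ratio of fluorescence range over baseline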
HEK293 MPD ctr 2-1 – parental HEK293 nonspecific activity of TRPC6 inhibitors, second screen; shares compounds with TRPC6 inhibitor; parental HEK293 membrane potential dye fluorescence; maximal acetylcholine challenge after compound addition; signal change vs control, % at 10 µM; 31% of 920 active;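 active means membrane potential signal moving either way by over 3 SD of the maximum-effect control, in both duplicate plates, meaning non-specific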
HEK293 MPD ctr-1 – parental HEK293 nonspecific activity of TRPC6 inhibitors; 60% of 920 active; parental HEK293 membrane potential dye fluorescence; membrane potential signal change, % at 10 µM; shares compounds with TRPC6 inhibitor; AID 2780;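 active means membrane potential signal shifting up or down by more than 3 SD of buffer-only wells, on both duplicate plates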
HEK293 MPD ctr-2 – checks TRPC6 modulator effects in parental HEK293 cells; shares compounds with TRPC6 inhibitor; membrane potential dye fluorescence; membrane potential signal change, % at 10 µM; 51% of 2,400 active; AID 488924;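 active means membrane potential signal moves up or down beyond 5 SD from buffer-only wells, on both duplicate plates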
HEK293 MPD ctr 2-2 – parental HEK293 nonspecific activity of TRPC6 modulators, second screen. shares compounds with TRPC6 inhibitor. membrane potential dye fluorescence; after compound, maximal acetylcholine stimulation. inhibition, % at 10 µM. 14% of 2,400 active;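 active means membrane potential signal drops by more than 5 SD from the mean control signal, in both duplicate plates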;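 further: plate controls were acetylcholine ECmax control wells for no effect and buffer only wells for full effect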
TRPC4 ctr mod – mouse TRPC4 off-target activity of TRPC6 modulators; shares compounds with TRPC6 inhibitor; HEK293 TRPC4/mu-opioid, membrane potential fluorescence; percent change from control (negative = decrease, positive = increase), % at 10 µM; 69% of 2,400 active; AID 488927;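 active means membrane potential signal moved up or down beyond 5 SD of buffer control wells, in both duplicate plates, actives on both sides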;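 further: plate controls were assay buffer wells for no effect and DAMGO maximal-effect wells for full effect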
TRPC4/MOR inh 2 – mouse TRPC4 off-target activity of TRPC6 modulators, second screen; shares compounds with TRPC6 inhibitor; HEK293 TRPC4/mu-opioid, membrane potential dye fluorescence; stimulated with maximal-effect DAMGO; inhibition, % at 10 µM; 55% of 2,400 active;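 active means drop in membrane potential signal beyond 5 SD of the control wells in both duplicate plates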;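 further: TRPC4 counter screen for TRPC6 hits run under conditions tuned for TRPC6 not TRPC4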
TRPC6 inh conf – confirmation of mouse TRPC6 inhibitors; 43% of 3,300 active; shares compounds with TRPC6 inhibitor; inhibition, % at 10 µM; HEK293-TRPC6, membrane potential dye, ACh-evoked depolarization; AID 488960;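 active means fluorescence ratio falls more than 5 SD below the full-stimulation control mean, in both duplicate runs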;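 further: integrated fluorescence ratio of peak minus minimum over baseline after agonist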
TRPC6 act conf – mouse TRPC6 activator confirmation. shares compounds with TRPC6 inhibitor. AID 488961. HEK293-TRPC6 membrane potential dye fluorescence, FDSS. activation, % at 10 µM. 11% of 2,800 active;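 active means ratio signal rise beyond 5 SD above unstimulated control wells' mean, seen in both duplicate runs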;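 further: plate controls were buffer EC0 wells for no effect and acetylcholine ECmax response for full effect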
An asterisk follows results filed as active; i = inactive; nt = no result shown. Sampled rows, rich in hits. Any-hit rate of the full collection: about 2.9%.

SMILES | TRPC6 inhibitor | TRPC6 act | TRPC4 PAM | Kir21 block | TRPC4 inh | TRPC4 act | HEK293 MPD ctr-2 | HEK293 MPD ctr 2-2 | TRPC4 ctr mod | TRPC4/MOR inh 2 | TRPC6 inh conf | TRPC6 act conf | others
CC1(C)C[C@@H]2C[C@@](C)(CN2C(=O)c2ccccc2)C1 | i | i | i | 0.61 | i | i | nt | nt | nt | nt | nt | nt
COc1cc(N2C(=O)c3ccccc3C2=O)c(Cl)cc1C(=O)OCC(=O)N(C)C | i | i | i | 0.82 | i | i | nt | nt | nt | nt | nt | nt
CCOc1ccccc1C1CC(c2ccc(Br)cc2)Nc2nc(N)nn21 (stereo unspecified) | i | i | i | 0.39 | i | i | nt | nt | nt | nt | nt | nt
CCc1ccccc1NC(=O)C1CCN(C(=O)c2ccc([N+](=O)[O-])cc2)CC1 | i | i | i | 0.16 | i | i | nt | nt | nt | nt | nt | nt
COc1cccc(OCC(O)CN2CCN(CCN3C(=O)c4cccc5cccc(c45)C3=O)CC2)c1 (stereo unspecified) | -5.8* | i | i | -1.2 | i | i | i | i | i | 71%* | 54%* | i
Cn1nc(C(C)(C)C)cc1C(=O)Nc1nc2c(s1)C(=O)CC(C)(C)C2 | -5* | i | i | -0.45 | i | i | i | i | i | i | i | nt
CN(C)CCCn1c(SCC(=O)Nc2sc3c(c2C#N)CCCC3)nnc1-c1ccncc1 | i | 16* | i | -0.06 | i | i | 187%* | i | 28%* | i | i | 76%*
COc1ccc(C(=O)O)cc1NC(=S)NC(=O)/C=C/c1ccc(C(C)C)cc1 | i | i | i | 1.8 | i | i | nt | nt | nt | nt | nt | nt
CCCCN(C)C(=O)CSc1nc(NCc2ccc(OC)cc2)c2ccccc2n1 | -9.7* | i | i | -1.6 | i | i | nt | nt | nt | nt | i | i | TRPC4 sel inh 2=68%*;TRPC4 spec=4.6%*;HEK293 MPD ctr 2-1=i;HEK293 MPD ctr-1=6.4%*
COc1cccc(OCC(=O)NNC(=O)c2cccs2)c1 | i | i | i | 0.24 | i | i | nt | nt | nt | nt | nt | nt
O=C(NCCCN1CCCC1)c1ccc2c(c1)N(Cc1ccccc1)CCS2 | -5.9* | i | i | 1.1 | i | i | i | i | -8.5%* | 80%* | 62%* | i
COc1cccc(-c2cccc(NC(=O)C3CCN(Cc4ccc(C)o4)CC3)c2)c1 | -5.3* | i | i | -2.6 | i | i | 128%* | i | 18%* | 44%* | i | nt
O=C(Nc1cccc2ccccc12)/C(=C/c1ccc([N+](=O)[O-])cc1)NC(=O)c1ccccc1 | -6* | i | i | 0.13 | i | i | i | i | i | 71%* | 58%* | i
Cc1cccc(NC(=O)CCNS(=O)(=O)c2ccc(Cl)cc2)c1 | -5.1* | i | i | -0.89 | i | i | i | i | i | i | i | i
C/C(=N\NC(=O)C(=O)Nc1cccc(Cl)c1C)c1ccncc1 | i | i | i | 0.67 | i | i | nt | nt | nt | nt | nt | nt
Cc1ccc2c(c1)NC(=O)C(CC(=O)Nc1ccc(CN3CCC(C)CC3)cc1)O2 (stereo unspecified) | -8.5* | i | i | -1.9 | i | i | nt | nt | nt | nt | 79%* | i | TRPC4 sel inh 2=i;TRPC4 spec=i;HEK293 MPD ctr 2-1=-4.5%*;HEK293 MPD ctr-1=i
CCc1ccnc(NS(=O)(=O)c2ccc3c(c2)CCO3)c1 | i | i | i | 0.08 | i | i | nt | nt | nt | nt | nt | nt
CCOC(=O)C(=O)N1CCN(c2nc(-c3ccc(Cl)cc3)cs2)CC1 | -6.2* | i | i | 0.59 | i | i | i | i | i | i | i | i
CC1CCN(C(=O)CNC(=O)CNC(=O)Cc2ccccc2)CC1 | i | i | i | 2.9 | i | i | nt | nt | nt | nt | nt | nt
O=C(NCc1ccc2c(c1)OCO2)C(=O)Nc1cc2c3c(c1)CC(=O)N3CCC2 | i | i | i | -0.62 | i | i | nt | nt | nt | nt | nt | nt
COc1cc(Nc2c3c(nc4ccccc24)CCCC3)cc(OC)c1OC | -6.1* | i | i | 0.62 | i | i | -96%* | i | -20%* | 38%* | i | i
CC(/C=C/c1cccc([N+](=O)[O-])c1)=N/NC(=O)c1cccnc1 | -5.9* | i | i | 0.37 | i | i | i | i | i | i | i | i
CCN(CC)CCC#CC(O)(c1ccccc1)c1ccccc1 | -8.8* | i | i | -2.3 | i | i | nt | nt | nt | nt | 63%* | nt | TRPC4 sel inh 2=i;TRPC4 spec=6.4%*;HEK293 MPD ctr 2-1=-9.0%*;HEK293 MPD ctr-1=8.6%*
COc1cc(CNc2ncc(-c3ccc(Cl)cc3)n2C)cc(OC)c1OC | i | i | i | 0.6 | i | i | nt | nt | nt | nt | nt | nt
CCOP(=O)(OCC)c1nc(-c2ccccc2)oc1N1CCCCC1 | i | i | i | 0.52 | i | i | nt | nt | nt | nt | nt | nt
O=C(CNC(=O)c1ccc(-c2ccccc2)cc1)OCc1c(F)cccc1Cl | i | i | i | -0.24 | i | i | nt | nt | nt | nt | nt | nt

Source: PubChem BioAssay (Johns Hopkins Ion Channel Center)
